Type in all cases: biochemical
Test [1] has as its target T1, MIF (Homo sapiens, UniProt P14174).
T1 sequence (P14174 2-115 limits assumed): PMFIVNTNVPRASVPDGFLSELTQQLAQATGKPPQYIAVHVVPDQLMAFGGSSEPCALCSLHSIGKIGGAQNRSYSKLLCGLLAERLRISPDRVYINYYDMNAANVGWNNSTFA
Nature of the test: Dilution experiment. The note with it: MIF 34 μM with 125 μM inhibitor, diluted 100x in substrate solution. Summed up: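 Recombinant His-tagged MIF, purified on His-Trap resin, was premixed at 34 µM with 125 µM test compound in 5% DMSO. The mix was diluted 100-fold into boric acid containing 0.5 mM 4-HPP. The 4-HPP stock was made in 50 mM ammonium acetate pH 6.0 and equilibrated overnight at room temperature. Enol-borate absorbance at 306 nm was plotted against time. The control used 5% DMSO without inhibitor.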

The target of test [2] is T1, MIF. In words: Enzyme kinetic evaluation at increasing 4-HPP concentrations. The note with it: concluded from Vmax app. and Khalf app. The procedure, abridged: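 Initial velocities were taken from the linear slope of absorbance at 306 nm. Conditions were His-tagged recombinant MIF at 340 nM in boric acid pH 6.2, with 4-HPP at 0–2.56 mM (1.25× dilutions) and test compound at 0, 6.25 or 12.5 µM in 5% DMSO. Velocity versus substrate was fitted to an allosteric sigmoidal model, giving Vmax app., Hill slope and Kprime app. Khalf app. was calculated from Kprime and the Hill slope.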

Test [3] addresses T1, MIF. In words: Preincubation assay. Conditions: for Reversibility of inhibition: concluded from preincubation and dilution experiments; for Change in IC50 between preincubation times: preincubated with MIF (340 nM) for 2 or 40 min, inhibitor 125–0 μM. The procedure, abridged:
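His-tagged MIF (340 nM final, in boric acid pH 6.2) was preincubated 2 or 40 min with test compound (125–0 µM, 1.6-fold series, 5% DMSO). 0.5 mM 4-HPP (equilibrated overnight in ammonium acetate pH 6.0) was added, A306 followed, and IC50 curves made. For dilution, 34 µM MIF plus 125 µM compound was diluted 100-fold into 4-HPP/boric acid, with a DMSO-only control and absorbance tracked.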

“Also recorded” adds a separate entry of the source.

`CCCCCCCCCCCCN1C(=O)CC2C(=C(N)Oc3ccccc32)C1=O` (stereo not drawn) [Compound 10]: the “MIF enzyme activity after dilution of the enzyme-inhibitor mixture” value on MIF [1] is listed as “activity of MIF could be recovered after dilution; also recorded: Diluting the inhibitor recovered the enzyme activity”. Further, the “Mechanism of inhibition (competition with substrate 4-HPP)” value on MIF [2] was “no direct competition between the substrate 4-HPP and the inhibitor; also recorded: does not bind in direct competition with the substrate 4-HPP”. Also, at MIF [3], the Reversibility of inhibition result is “reversible inhibitors” and the “Change in IC50 between preincubation times” value was “No difference in IC50; also recorded: No significant change in IC50 value”.

Regarding `Cc1ccc2c(c1)OC(N)=C1C(=O)N(CCc3c[nH]c4ccccc34)C(=O)CC12` (stereo not drawn) [Compound 17], at MIF [3], the Reversibility of inhibition result is reported as “reversible inhibitors” and the “Change in IC50 between preincubation times” value is recorded as “No difference in IC50”.

The values are drawn from PMC6323139 (Bioorganic & medicinal chemistry, 2017).
